Like-named read-outs stand apart in the source and are kept apart here.
Experiments:
[1] = system: MCF-7 breast cancer cell line; test: MTT cytotoxicity assay; type: cell-based; conditions: for inhibition at 10 µM: Homo sapiens, MCF7, 72 h, read-out: % Inhibition (10 µM); for % Inhibition (10 µM): MCF-7, 72 h, MTT
How it was run: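 MCF-7 cells from IBRC seeded in RPMI1640 at 37 °C, 5% CO2, high humidity. After one day, medium replaced with medium containing test compound; celecoxib as reference, plain medium as control. Incubated 72 h, then MTT added for 4 h at 37 °C. Supernatant removed, cells exposed to DMSO 20 min at 37 °C, absorbance read at 570 nm.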

male NMRI mice = test: Acetic acid-induced writhing test; type: in vivo; conditions: for Response (n) Mean ± SD: number of writhing responses during 30 min, eight mice; for ED50: Mus musculus, ip, read-out: Estimated ED50 (mg/kg) (95% Confidence Interval); for Estimated ED50 (mg/kg) (95% Confidence Interval): i.p., nonlinear regression of log dose-response curve
Human recombinant COX-2 = target: T1, Human recombinant COX-2 (Homo sapiens, UniProt P35354); test: biochemical
T1 sequence (P35354 18-604): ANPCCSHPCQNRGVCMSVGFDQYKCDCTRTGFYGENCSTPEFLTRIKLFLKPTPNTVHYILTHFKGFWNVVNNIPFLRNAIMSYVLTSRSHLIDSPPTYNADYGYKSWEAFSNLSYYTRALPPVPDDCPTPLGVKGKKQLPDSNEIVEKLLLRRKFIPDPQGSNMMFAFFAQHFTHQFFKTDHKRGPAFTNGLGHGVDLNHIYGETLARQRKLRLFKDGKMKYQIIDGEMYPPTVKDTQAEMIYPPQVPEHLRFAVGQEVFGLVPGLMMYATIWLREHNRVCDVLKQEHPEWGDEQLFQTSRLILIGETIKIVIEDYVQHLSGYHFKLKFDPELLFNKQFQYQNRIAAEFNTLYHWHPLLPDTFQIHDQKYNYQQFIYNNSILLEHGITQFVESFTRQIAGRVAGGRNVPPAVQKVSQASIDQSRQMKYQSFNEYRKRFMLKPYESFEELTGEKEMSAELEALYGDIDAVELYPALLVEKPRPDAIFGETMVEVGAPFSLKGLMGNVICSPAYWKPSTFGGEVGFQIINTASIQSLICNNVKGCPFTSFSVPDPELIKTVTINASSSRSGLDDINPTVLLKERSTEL

Ovine COX-1 = target: T2, Ovine COX-1 (Ovis aries, UniProt P05979); test: COX-1 enzyme inhibition assay; type: biochemical
T2 sequence (P05979 25-600): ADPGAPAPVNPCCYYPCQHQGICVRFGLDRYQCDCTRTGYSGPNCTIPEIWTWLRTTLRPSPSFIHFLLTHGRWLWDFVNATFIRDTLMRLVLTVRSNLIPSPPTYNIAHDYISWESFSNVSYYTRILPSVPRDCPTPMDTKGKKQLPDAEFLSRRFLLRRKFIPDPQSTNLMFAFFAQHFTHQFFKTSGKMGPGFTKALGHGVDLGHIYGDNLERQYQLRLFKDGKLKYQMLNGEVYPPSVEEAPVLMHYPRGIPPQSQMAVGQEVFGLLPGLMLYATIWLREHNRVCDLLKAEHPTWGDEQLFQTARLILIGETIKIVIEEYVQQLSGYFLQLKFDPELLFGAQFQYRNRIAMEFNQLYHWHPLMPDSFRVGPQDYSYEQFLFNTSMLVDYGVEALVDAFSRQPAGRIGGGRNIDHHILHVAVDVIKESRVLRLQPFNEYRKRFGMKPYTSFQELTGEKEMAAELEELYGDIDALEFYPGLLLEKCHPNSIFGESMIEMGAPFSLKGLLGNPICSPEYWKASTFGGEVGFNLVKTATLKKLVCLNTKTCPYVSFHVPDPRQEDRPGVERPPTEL

[2] = read-out: IC50 in µM Human recombinant COX-2
[3] = read-out: IC50 in µM Ovine COX-1, fluorescent enzyme kit

Row | IC50 (Human recombinant COX-2) | Selectivity Index (SI) (Human recombinant COX-2; COX-1 vs COX-2) | IC50 (Ovine COX-1) | Selectivity Index (SI) (Human recombinant COX-2) | IC50 (Human recombinant COX-2; [2]) | IC50 (Ovine COX-1; [3]) | SMILES | inhibition at 10 µM [1] | Response (n) Mean ± SD (male NMRI mice; 10 mg/kg i.p.) | Response (n) Mean ± SD (male NMRI mice; 20 mg/kg i.p.) | Response (n) Mean ± SD (male NMRI mice; 40 mg/kg i.p.) | Response (n) Mean ± SD (male NMRI mice; 80 mg/kg i.p.) | ED50 (male NMRI mice) | Response (n) Mean ± SD (male NMRI mice; 5 mg/kg i.p.) | % Inhibition (10 µM) [1] | Estimated ED50 (mg/kg) (95% Confidence Interval) (male NMRI mice)
1 | – | – | – | – | – | – | Cc1ccc(-c2cc(C(F)(F)F)nn2-c2ccc(S(N)(=O)=O)cc2)cc1 [Celecoxib, reference compound] | 75.8% | 33.62 ± 1.79 | 26.37 ± 2.86 | 13.75 ± 2.72 | 7.37 ± 2.39 | 20.2 mg/kg | – | – | –
2 | 0.05 µM | 122 | 6.1 µM | – | – | – | CS(=O)(=O)c1ccc(-c2cc(-c3ccccc3)n3c(n2)nc2ccccc23)cc1 [Compound 5a, 2-(4-(Methylsulfonyl)phenyl)-4-phenylbenzo[4,5]imidazo[1,2-a]pyrimidine] | 53.3% | 20.75 ± 3.07 | 17.25 ± 2.95 | 12.63 ± 2.64 | 10.00 ± 1.50 | 8.65 mg/kg | 25 ± 1.58 | – | –
3 | > 100 µM | – | 48.3 µM | – | – | – | Cc1ccccc1-c1cc(-c2ccc(S(C)(=O)=O)cc2)nc2nc3ccccc3n12 [Compound 5b, 2-(4-(Methylsulfonyl)phenyl)-4-(o-tolyl)benzo[4,5]imidazo[1,2-a]pyrimidine] | 76.9% | – | – | – | – | – | – | – | –
4 | > 100 µM | – | 24 µM | – | – | – | Cc1cccc(-c2cc(-c3ccc(S(C)(=O)=O)cc3)nc3nc4ccccc4n23)c1 [Compound 5c, 2-(4-(Methylsulfonyl)phenyl)-4-(m-tolyl)benzo[4,5]imidazo[1,2-a]pyrimidine] | 76% | – | – | – | – | – | – | – | –
5 | 0.68 µM | 60 | 40.8 µM | – | – | – | Cc1ccc(-c2cc(-c3ccc(S(C)(=O)=O)cc3)nc3nc4ccccc4n23)cc1 [Compound 5d, 2-(4-(Methylsulfonyl)phenyl)-4-(p-tolyl)benzo[4,5]imidazo[1,2-a]pyrimidine] | 78.2% | 17.88 ± 4.28 | 14.75 ± 4.47 | 13.25 ± 2.59 | 10.25 ± 2.73 | 5.75 mg/kg | 18.63 ± 5.87 | – | –
6 | 0.06 µM | 115 | 6.9 µM | – | – | – | COc1ccccc1-c1cc(-c2ccc(S(C)(=O)=O)cc2)nc2nc3ccccc3n12 [Compound 5e, 4-(2-Methoxyphenyl)-2-(4-(methylsulfonyl)phenyl)benzo[4,5]imidazo[1,2-a]pyrimidine] | 74.3% | 36.63 ± 1.41 | 28.25 ± 3.99 | 19.13 ± 3.76 | 15 ± 1.58 | 29 mg/kg | 38.38 ± 1.32 | – | –
7 | > 100 µM | – | > 100 µM | – | – | – | COc1cccc(-c2cc(-c3ccc(S(C)(=O)=O)cc3)nc3nc4ccccc4n23)c1 [Compound 5f, 4-(3-Methoxyphenyl)-2-(4-(methylsulfonyl)phenyl)benzo[4,5]imidazo[1,2-a]pyrimidine] | 75.4% | – | – | – | – | – | – | – | –
8 | 5.4 µM | > 18.5 | > 100 µM | – | – | – | COc1ccc(-c2cc(-c3ccc(S(C)(=O)=O)cc3)nc3nc4ccccc4n23)cc1 [Compound 5g, 4-(4-Methoxyphenyl)-2-(4-(methylsulfonyl)phenyl)benzo[4,5]imidazo[1,2-a]pyrimidine] | 79.6% | 36.63 ± 1.32 | 29.13 ± 6.27 | 21.88 ± 3.37 | 13.63 ± 1.32 | 32.1 mg/kg | – | – | –
9 | > 100 µM | – | 13.9 µM | – | – | – | COc1ccc(-c2cc(-c3ccc(S(C)(=O)=O)cc3)nc3nc4ccccc4n23)cc1OC [Compound 5h, 4-(3,4-Dimethoxyphenyl)-2-(4-(methylsulfonyl)phenyl)benzo[4,5]imidazo[1,2-a]pyrimidine] | 79.3% | – | – | – | – | – | – | – | –
10 | 0.58 µM | 28.1 | 16.3 µM | – | – | – | COc1cc(-c2cc(-c3ccc(S(C)(=O)=O)cc3)nc3nc4ccccc4n23)cc(OC)c1OC [Compound 5i, 4-(3,4,5-Trimethoxyphenyl)-2-(4-(methylsulfonyl)phenyl)benzo[4,5]imidazo[1,2-a] pyrimidine] | 77.9% | 39.25 ± 2.38 | 30.87 ± 3.82 | 24.62 ± 3.04 | 15.87 ± 3.18 | 40.1 mg/kg | – | – | –
11 | – | – | – | 50 | 0.28 µM | 14 µM | CS(=O)(=O)c1ccc(-c2cc(-c3ccccc3F)n3c(n2)nc2ccccc23)cc1 [Compound 5j, 4-(2-Flourophenyl)-2-(4-(methylsulfonyl)phenyl)benzo[4,5]imidazo[1,2-a]pyrimidine] | – | 25.88 ± 2.98 | 19.88 ± 3.06 | 16.75 ± 3.11 | 13.38 ± 2.45 | – | 33.75 ± 1.39 | 76.73% | 15.34 (13.14–17.89) mg/kg
12 | – | – | – | – | 5.8 µM | > 100 µM | CS(=O)(=O)c1ccc(-c2cc(-c3cccc(F)c3)n3c(n2)nc2ccccc23)cc1 [Compound 5k, 4-(3-Flourophenyl)-2-(4-(methylsulfonyl)phenyl)benzo[4,5]imidazo[1,2-a]pyrimidine] | – | 32.38 ± 2.34 | 25.38 ± 3.43 | 17.63 ± 4.79 | 11.88 ± 3.18 | – | – | 58.73% | 22.80 (20.03–25.92) mg/kg
13 | – | – | – | – | 0.69 µM | 38.8 µM | CS(=O)(=O)c1ccc(-c2cc(-c3ccc(F)cc3)n3c(n2)nc2ccccc23)cc1 [Compound 5l, 4-(4-Flourophenyl)-2-(4-(methylsulfonyl)phenyl)benzo[4,5]imidazo[1,2-a]pyrimidine] | – | 34.25 ± 1.71 | 26.13 ± 2.67 | 19.25 ± 4.32 | 11.75 ± 1.48 | – | – | 56.67% | 25.26 (22.90–27.91) mg/kg
14 | > 100 µM | – | 15.2 µM | – | – | – | CS(=O)(=O)c1ccc(-c2cc(-c3ccccc3Cl)n3c(n2)nc2ccccc23)cc1 [Compound 5m, 4-(2-Chlorophenyl)-2-(4-(methylsulfonyl)phenyl)benzo[4,5]imidazo[1,2-a]pyrimidine] | 51.3% | – | – | – | – | – | – | – | –
15 | 0.24 µM | 43.3 | 10.4 µM | – | – | – | CS(=O)(=O)c1ccc(-c2cc(-c3cccc(Cl)c3)n3c(n2)nc2ccccc23)cc1 [Compound 5n, 4-(3-Chlorophenyl)-2-(4-(methylsulfonyl)phenyl)benzo[4,5]imidazo[1,2-a]pyrimidine] | 72.7% | 23.50 ± 3.20 | 19.88 ± 4.11 | 15.75 ± 4.35 | 11.50 ± 3.77 | 12.1 mg/kg | 28.50 ± 4.72 | – | –
16 | > 100 µM | – | 17.8 µM | – | – | – | CS(=O)(=O)c1ccc(-c2cc(-c3ccc(Cl)cc3)n3c(n2)nc2ccccc23)cc1 [Compound 5o, 4-(4-Chlorophenyl)-2-(4-(methylsulfonyl)phenyl)benzo[4,5]imidazo[1,2-a]pyrimidine] | 72.3% | – | – | – | – | – | – | – | –
